{"source": "paper PMC11484934", "about": "(Nature Communications, 2024)", "key": {"recombinant human GAPDH": {"target": "recombinant human GAPDH (Homo sapiens, UniProt P04406)", "sequence (P04406 43-335)": "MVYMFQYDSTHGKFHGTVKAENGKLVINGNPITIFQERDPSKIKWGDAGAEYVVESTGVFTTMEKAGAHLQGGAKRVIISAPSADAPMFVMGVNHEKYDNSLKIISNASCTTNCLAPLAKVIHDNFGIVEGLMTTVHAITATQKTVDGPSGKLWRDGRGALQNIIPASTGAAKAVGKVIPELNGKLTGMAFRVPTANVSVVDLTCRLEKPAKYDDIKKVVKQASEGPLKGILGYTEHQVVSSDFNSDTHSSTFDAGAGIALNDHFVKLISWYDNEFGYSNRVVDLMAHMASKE", "test": "Thermal shift assay with purified recombinant protein", "format": "binding", "conditions": "FBP vs H2O, CBB staining", "outline": "(§1)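 Purified recombinant human protein (0.2 μg/μL) was treated with test compound or H2O for 30 min at 25 °C. It was split into six aliquots, each heated in parallel for 3 min at its set temperature, then spun 20,000 g for 20 min at 4 °C. Supernatants were run on SDS-PAGE and stained with Coomassie blue.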"}, "PMM2 [1]": {"target": "T1, PMM2 (Homo sapiens, UniProt O15305)", "T1 sequence (O15305 1-246)": "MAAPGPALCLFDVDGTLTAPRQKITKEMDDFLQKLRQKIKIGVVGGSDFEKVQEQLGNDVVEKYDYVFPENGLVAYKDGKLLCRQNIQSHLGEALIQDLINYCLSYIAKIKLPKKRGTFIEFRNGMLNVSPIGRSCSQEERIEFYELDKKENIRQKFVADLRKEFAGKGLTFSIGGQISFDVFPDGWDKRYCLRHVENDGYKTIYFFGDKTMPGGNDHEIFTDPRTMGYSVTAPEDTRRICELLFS", "test": "Thermal shift assay with purified recombinant protein", "format": "binding", "conditions": "recombinant human PMM2, FBP vs H2O, CBB staining", "outline": "as §1"}, "recombinant human PRPS1": {"system": "recombinant human PRPS1", "test": "Thermal shift assay with purified recombinant protein", "format": "binding", "conditions": "recombinant human PRPS1, FBP vs H2O, CBB staining", "outline": "as §1"}, "PGM1 [2]": {"target": "T2, PGM1 (Homo sapiens, UniProt P36871)", "T2 sequence (P36871 1-580 isoform P36871-2)": "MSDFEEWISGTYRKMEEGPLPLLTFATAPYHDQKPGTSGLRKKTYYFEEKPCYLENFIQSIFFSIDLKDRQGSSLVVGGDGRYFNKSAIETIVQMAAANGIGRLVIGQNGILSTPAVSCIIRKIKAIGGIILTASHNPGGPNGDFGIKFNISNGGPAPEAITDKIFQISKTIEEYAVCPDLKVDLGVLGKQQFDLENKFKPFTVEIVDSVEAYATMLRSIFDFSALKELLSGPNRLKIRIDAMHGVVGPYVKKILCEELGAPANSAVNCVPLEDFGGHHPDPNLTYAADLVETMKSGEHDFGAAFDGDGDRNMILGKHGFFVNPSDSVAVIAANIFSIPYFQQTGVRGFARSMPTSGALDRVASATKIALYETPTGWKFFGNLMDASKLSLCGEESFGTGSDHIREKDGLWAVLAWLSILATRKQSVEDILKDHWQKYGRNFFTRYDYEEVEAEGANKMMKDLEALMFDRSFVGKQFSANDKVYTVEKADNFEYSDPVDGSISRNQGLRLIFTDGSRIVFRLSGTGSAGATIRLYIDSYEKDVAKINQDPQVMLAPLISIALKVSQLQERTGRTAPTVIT", "test": "Thermal shift assay with purified recombinant protein", "format": "binding", "conditions": "recombinant human PGM1, FBP vs H2O, CBB staining", "outline": "as §1"}, "recombinant human RAN": {"system": "recombinant human RAN", "test": "Thermal shift assay with purified recombinant protein", "format": "binding", "conditions": "FBP vs H2O, CBB staining", "outline": "as §1"}, "recombinant human HDAC2": {"target": "recombinant human HDAC2 (Homo sapiens, UniProt Q92769)", "sequence (Q92769 whole entry)": "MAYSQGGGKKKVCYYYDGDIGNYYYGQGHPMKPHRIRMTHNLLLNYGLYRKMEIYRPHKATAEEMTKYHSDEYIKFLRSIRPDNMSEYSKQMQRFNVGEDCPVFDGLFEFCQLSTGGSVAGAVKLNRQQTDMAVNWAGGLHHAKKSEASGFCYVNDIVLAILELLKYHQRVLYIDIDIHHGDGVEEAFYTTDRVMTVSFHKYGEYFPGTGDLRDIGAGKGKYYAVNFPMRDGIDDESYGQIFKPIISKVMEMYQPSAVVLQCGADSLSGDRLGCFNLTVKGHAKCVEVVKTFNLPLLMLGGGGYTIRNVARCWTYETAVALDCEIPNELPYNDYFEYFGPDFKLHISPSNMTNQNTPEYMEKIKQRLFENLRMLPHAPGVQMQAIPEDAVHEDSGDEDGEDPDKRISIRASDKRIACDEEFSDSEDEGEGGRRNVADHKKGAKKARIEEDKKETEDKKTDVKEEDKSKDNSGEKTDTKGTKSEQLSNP", "test": "Thermal shift assay with purified recombinant protein", "format": "binding", "conditions": "recombinant human HDAC2, FBP vs H2O, CBB staining", "outline": "as §1"}, "recombinant human OXSR1": {"target": "recombinant human OXSR1 (Homo sapiens, UniProt O95747)", "sequence (O95747 whole entry)": "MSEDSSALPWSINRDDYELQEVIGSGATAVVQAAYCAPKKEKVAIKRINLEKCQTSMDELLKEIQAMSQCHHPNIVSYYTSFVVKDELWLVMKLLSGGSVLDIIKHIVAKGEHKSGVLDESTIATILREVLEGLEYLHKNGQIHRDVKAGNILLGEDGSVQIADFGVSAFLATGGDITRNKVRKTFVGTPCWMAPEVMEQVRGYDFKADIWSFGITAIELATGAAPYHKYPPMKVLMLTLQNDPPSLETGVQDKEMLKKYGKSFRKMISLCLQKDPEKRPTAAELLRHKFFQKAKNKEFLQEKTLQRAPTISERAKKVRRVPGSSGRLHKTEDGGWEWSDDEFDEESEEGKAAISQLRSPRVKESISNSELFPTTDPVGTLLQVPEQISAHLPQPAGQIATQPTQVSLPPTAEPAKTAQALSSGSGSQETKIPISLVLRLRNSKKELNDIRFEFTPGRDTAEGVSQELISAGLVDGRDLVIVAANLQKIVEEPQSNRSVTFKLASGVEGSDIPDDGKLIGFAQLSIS", "test": "Thermal shift assay with purified recombinant protein", "format": "binding", "conditions": "recombinant human OXSR1, FBP vs H2O, CBB staining", "outline": "as §1"}, "recombinant PGAM1 [3]": {"target": "T3, recombinant PGAM1 (Homo sapiens, UniProt P18669)", "T3 sequence (P18669 whole entry)": "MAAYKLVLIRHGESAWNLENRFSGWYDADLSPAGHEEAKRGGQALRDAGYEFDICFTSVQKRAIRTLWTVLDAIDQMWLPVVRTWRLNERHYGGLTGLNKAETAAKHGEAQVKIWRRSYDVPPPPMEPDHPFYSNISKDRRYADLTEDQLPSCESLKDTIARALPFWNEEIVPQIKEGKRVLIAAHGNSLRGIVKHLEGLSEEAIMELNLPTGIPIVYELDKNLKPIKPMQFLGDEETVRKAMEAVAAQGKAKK", "test": "PGAM1 enzyme activity assay", "format": "biochemical", "conditions": "for effect on PGAM1 enzymatic activity: PGAM1 enzymatic assay"}, "PGAM1-H11A": {"target": "T4, PGAM1-H11A (Homo sapiens, UniProt P18669, H11A)", "T4 sequence (P18669 1-254 H11A)": "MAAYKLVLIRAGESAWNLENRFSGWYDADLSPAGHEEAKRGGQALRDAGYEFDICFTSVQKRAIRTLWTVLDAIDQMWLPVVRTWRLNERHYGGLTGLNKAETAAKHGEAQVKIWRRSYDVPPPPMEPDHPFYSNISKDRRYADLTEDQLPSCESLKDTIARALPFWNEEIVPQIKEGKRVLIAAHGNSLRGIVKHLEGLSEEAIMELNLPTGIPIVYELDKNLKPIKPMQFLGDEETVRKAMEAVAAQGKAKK", "test": "PGAM1 enzyme activity assay, H11A mutant", "format": "biochemical"}, "PGM1 [4]": {"target": "T2, PGM1", "test": "PGM1 enzyme activity assay", "format": "biochemical"}, "PMM2 [5]": {"target": "T1, PMM2", "test": "PMM2 enzyme activity assay", "format": "biochemical"}, "recombinant PGAM1 [6]": {"target": "T3, recombinant PGAM1", "test": "Microscale thermophoresis", "format": "binding", "outline": "(§2)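 Purified protein was labelled on lysines with a RED-NHS dye. It was mixed with test compound in 50 mM Tris-HCl pH 7.5, 100 mM NaCl, 0.05% Tween-20 and incubated 30 min at room temperature in the dark. The mix was loaded into capillaries for microscale thermophoresis on a Monolith NT.115.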"}, "PGM1 [7]": {"target": "T2, PGM1", "test": "Microscale thermophoresis", "format": "binding", "outline": "as §2"}, "PMM2 [8]": {"target": "T1, PMM2", "test": "Microscale thermophoresis", "format": "binding", "outline": "as §2"}, "recombinant PGAM1 [9]": {"target": "T3, recombinant PGAM1", "test": "Histidine phosphorylation of recombinant PGAM1", "format": "biochemical", "conditions": "for PGAM1 phosphorylation / 3-pHis modification: immunoblotting and Phos-tag SDS-PAGE", "outline": "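Recombinant human PGAM1 was incubated with test compound. It was then analysed by Phos-tag SDS-PAGE or by immunoblotting with monoclonal antibodies specific for N3-phosphohistidine (3-pHis) and 1-phosphohistidine (1-pHis).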"}, "[10]": {"target": "Flag-tagged PGAM1 in HEK293T cells (Homo sapiens, UniProt P18669)", "sequence (P18669 whole entry)": "as the sequence (P18669 whole entry) above", "format": "cell-based", "conditions": "30 min, glucose-free medium"}, "HepG2 cells [11]": {"system": "HepG2 cells", "test": "LC-MS/MS quantification of intracellular FBP concentrations", "format": "cell-based, human", "conditions": "HepG2 cells treated with 10 mM FBP, 30 min", "outline": "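HepG2 cells (2 × 10^6/well, triplicates) were allowed to adhere overnight. They were treated 0.5 h with 10 mM test compound or H2O in 5 mM or 25 mM glucose medium. After PBS washes, cells were extracted in cold 80% MeOH containing 13C6-labelled internal standard (0.1 µg/mL), centrifuged and dried. Extracts were run by HILIC (BEH Amide) LC-MS/MS in negative mode, 10 mM NH4HCO3/MeCN.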"}, "HepG2 cells [12]": {"system": "HepG2 cells", "test": "LC-MS/MS detection of 3-PG and 2-PG", "format": "cell-based, human", "conditions": "10 mM FBP, 30 min", "outline": "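HepG2 cells (2 × 10^6/well, triplicates) were treated with 10 mM test compound for 0.5 h in 5 mM glucose, or H2O as control. Cells were extracted in cold 80% MeOH and analysed by HILIC LC-MS/MS in negative mode. The 3-PG and 2-PG fraction came from the m/z 97/(79 + 97) fragment ratio against standard-mixture curves. Values were scaled to the WT total mono-PG concentration.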"}, "sgCTRL HepG2 cells [13]": {"system": "sgCTRL HepG2 cells", "test": "Lactate production, sgCTRL HepG2 cells", "format": "cell-based, human", "conditions": "FBP 10 mM, 30 min", "outline": "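HepG2 cells were cultured overnight in 96 wells, then treated with H2O or 10 mM test compound for 0.5 h, or with H2O or 1 mM derivative for 24 h. Lactate in the culture medium was measured with a lactate assay kit.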"}, "sgCTRL HepG2 cells [14]": {"system": "sgCTRL HepG2 cells", "test": "Glucose consumption, sgCTRL HepG2 cells", "format": "cell-based, human", "conditions": "FBP 10 mM, 30 min", "outline": "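HepG2 cells were cultured overnight in 96 wells, then treated with H2O or 10 mM test compound for 0.5 h, or with H2O or 1 mM derivative for 24 h. Glucose consumption from the culture medium was measured with a glucose oxidase kit.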"}, "HepG2 cells [15]": {"system": "HepG2 cells", "test": "Cell viability / proliferation assay", "format": "cell-based, human", "conditions": "sgCTRL HepG2, FBP 10 mM, 24 h, glucose-free medium", "outline": "(§3)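 HepG2 cells (5000/well) were allowed to adhere overnight. They were exposed 24 h to a dilution series of test compound in glucose-free or 5 mM glucose medium, or to derivatives in 25 mM glucose medium for 24 h or 48 h. Viability was read by CCK8 colorimetry. PGAM1-knockout cells were made with a LentiCRISPR v2 sgRNA (HEK293T-packaged lentivirus, polybrene 10 µg/mL for 24 h) and selected with puromycin.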"}, "sgPGAM1 HepG2 cells": {"system": "sgPGAM1 HepG2 cells", "test": "Cell viability / proliferation assay", "format": "cell-based, human", "conditions": "sgPGAM1 HepG2, FBP 10 mM, 24 h, glucose-free medium", "outline": "as §3"}}}
{"molecule": "O=C(COP(=O)(O)O)[C@@H](O)[C@H](O)[C@H](O)COP(=O)(O)O", "note": "[FBP, fructose-1,6-bisphosphate]", "values": [{"measurement": "thermal stability of recombinant protein", "setting": "recombinant human GAPDH", "value": "increased"}, {"measurement": "thermal stability of recombinant protein", "setting": "PMM2 [1]", "value": "increased"}, {"measurement": "thermal stability of recombinant protein", "setting": "recombinant human PRPS1", "value": "increased"}, {"measurement": "thermal stability of recombinant protein", "setting": "PGM1 [2]", "value": "increased"}, {"measurement": "thermal stability of recombinant protein", "setting": "recombinant human RAN", "value": "reduced"}, {"measurement": "thermal stability of recombinant protein", "setting": "recombinant human HDAC2", "value": "reduced"}, {"measurement": "thermal stability of recombinant protein", "setting": "recombinant human OXSR1", "value": "reduced"}, {"measurement": "EC50", "setting": "recombinant PGAM1 [3]", "value": 480, "unit": "µM"}, {"measurement": "effect on PGAM1 enzymatic activity", "setting": "recombinant PGAM1 [3]", "value": "could activate the enzyme"}, {"measurement": "activation effect towards PGAM1-H11A mutant", "setting": "PGAM1-H11A", "value": "lost its activation effect"}, {"measurement": "IC50", "setting": "PGM1 [4]", "value": 2790, "unit": "µM"}, {"measurement": "IC50", "setting": "PMM2 [5]", "value": 7910, "unit": "µM"}, {"measurement": "Kd", "setting": "recombinant PGAM1 [6]", "value": 166, "unit": "µM"}, {"measurement": "Kd", "setting": "PGM1 [7]", "value": 235, "unit": "µM"}, {"measurement": "Kd", "setting": "PMM2 [8]", "value": 247, "unit": "µM"}, {"measurement": "concentration able to phosphorylate PGAM1", "setting": "recombinant PGAM1 [9]; concentration-dependent immunoblotting, recombinant PGAM1", "value": 1, "unit": "mM"}, {"measurement": "PGAM1 phosphorylation / 3-pHis modification", "setting": "recombinant PGAM1 [9]; recombinant PGAM1", "value": "act as a phosphate donor to form 3-pHis modification"}, {"measurement": "time after which 3-pHis modification decayed", "setting": "recombinant PGAM1 [9]; time-dependent PGAM1 histidine phosphorylation", "value": "> 4", "unit": "h"}, {"measurement": "histidine phosphorylation of Flag-tagged PGAM1 in living cells", "setting": "[10]", "value": "Dose-dependent histidine phosphorylation"}, {"measurement": "intracellular FBP concentration after exogenous treatment", "setting": "HepG2 cells [11]", "value": "1.435 ± 0.062", "unit": "mM"}, {"measurement": "2-PG/3-PG ratio", "setting": "HepG2 cells [12]", "value": "significant increased"}, {"measurement": "lactate production", "setting": "sgCTRL HepG2 cells [13]", "value": "significant increases"}, {"measurement": "glucose consumption", "setting": "sgCTRL HepG2 cells [14]", "value": "significant increases"}, {"measurement": "cell proliferation", "setting": "HepG2 cells [15]", "value": "significantly upregulated"}, {"measurement": "effect on cell proliferation in PGAM1-knockout cells", "setting": "sgPGAM1 HepG2 cells", "value": "abolished"}]}
{"molecule": "C=C(OP(=O)(O)O)C(=O)O", "note": "[PEP, phosphoenolpyruvate, reference compound]", "values": [{"measurement": "PGAM1 phosphorylation / 3-pHis modification", "setting": "recombinant PGAM1 [9]; recombinant PGAM1", "value": "weak phosphorylation"}]}
{"molecule": "fructose-6-phosphate [F6P]", "values": [{"measurement": "effect on PGAM1 enzymatic activity", "setting": "recombinant PGAM1 [3]", "value": "did not regulate the enzymatic activity"}]}
{"molecule": "D-mannose-6-phosphate [M6P]", "values": [{"measurement": "effect on PGAM1 enzymatic activity", "setting": "recombinant PGAM1 [3]", "value": "did not regulate the enzymatic activity"}]}
{"molecule": "O=P(O)(O)O[C@H]1O[C@H](CO)[C@@H](O)[C@H](O)[C@H]1O", "note": "[G1P, α-D-glucose-1-phosphate]", "values": [{"measurement": "effect on PGAM1 enzymatic activity", "setting": "recombinant PGAM1 [3]", "value": "did not regulate the enzymatic activity"}]}
{"molecule": "fructose-1-phosphate [F1P]", "values": [{"measurement": "effect on PGAM1 enzymatic activity", "setting": "recombinant PGAM1 [3]", "value": "did not regulate the enzymatic activity"}]}
{"molecule": "D-glucose-6-phosphate [G6P]", "values": [{"measurement": "effect on PGAM1 enzymatic activity", "setting": "recombinant PGAM1 [3]", "value": "did not regulate the enzymatic activity"}]}
